Results taken from EPA's CvTdb concentration-time database.

How the values were obtained:
Rat [1] = assay: concentration in plasma after dosing; details: 0.5 h; dosed: Gemfibrozil; 100 mg/kg; oral; Male; Sprague-Dawley
Rat [2] = assay: concentration in plasma after dosing; details: 4 h; dosed: Gemfibrozil; 4.29 mg/kg; oral; Male; Sprague-Dawley
Rat [3] = assay: concentration in plasma after dosing; details: 1 h; dosed: Gemfibrozil; 4.29 mg/kg; oral; Male; Sprague-Dawley
Rat [4] = assay: concentration in plasma after dosing; details: 0.25 h; dosed: Gemfibrozil; 50 mg/kg; oral; Male; Sprague-Dawley
Rat [5] = assay: concentration in plasma after dosing; details: 0.5 h; dosed: Gemfibrozil; 50 mg/kg; oral; Male; Sprague-Dawley
Rat [6] = assay: concentration in plasma after dosing; details: dosed: 678-39-7, 40 mg/kg, iv, Male, F344
Rat [7] = assay: concentration in kidney after dosing; details: 1 h; dosed: Fluorotelomer alcohol 8+2; 80 mg/kg; oral; Female; Harlan Sprague Dawley
Rat [8] = assay: concentration in plasma after dosing; details: dosed: Fluorotelomer alcohol 8+2, 12 mg/kg, oral, Male, Harlan Sprague Dawley
Rat [9] = assay: concentration in plasma after dosing; details: dosed: 678-39-7, 12 mg/kg, iv, Male, F344
Rat [10] = assay: concentration in kidney after dosing; details: 3 h; dosed: Fluorotelomer alcohol 8+2; 80 mg/kg; oral; Female; Harlan Sprague Dawley
Rat [11] = assay: concentration in liver after dosing; details: 1 h; dosed: Fluorotelomer alcohol 8+2; 24 mg/kg; oral; Male; Harlan Sprague Dawley
human = assay: concentration in blood after dosing; details: dosed: trichloroethylene, 100 ppm, inhalation, duration: 4 hr, person
In short: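 Concentration-versus-time or amount-versus-time points were compiled from published in vivo toxicokinetic studies and from two structured collections. The studies were found by PubMed searching, classifier screening and manual review. Points were mostly digitised from plot screenshots with WebPlotDigitizer, otherwise copied from tables, and kept in the reported units. Dose, route, subject details and medium were curated by hand from each paper, and sampling and analytical methods follow each source and were often unreported.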

Rat [12] = assay: concentration in kidney after dosing; details: 3360 h; dosed: Perfluorooctane Sulfonate; 2 mg/kg; oral; Female; Harlan Sprague Dawley
Rat [13] = assay: concentration in plasma after dosing; details: 24 h; dosed: Perfluorooctane Sulfonate; 2 mg/kg; oral; Female; Harlan Sprague Dawley
Rat [14] = assay: concentration in kidney after dosing; details: 24 h; dosed: Perfluorooctane Sulfonate; 20 mg/kg; oral; Male; Harlan Sprague Dawley
Rat [15] = assay: concentration in plasma after dosing; details: dosed: Perfluorooctane Sulfonate, 2 mg/kg, iv, Female, F344
Rat [16] = assay: concentration in brain after dosing; details: 6 h; dosed: Perfluorooctane Sulfonate; 20 mg/kg; oral; Female; F344
Rat [17] = assay: concentration in kidney after dosing; details: 6 h; dosed: Perfluorooctane Sulfonate; 2 mg/kg; oral; Female; Harlan Sprague Dawley
Rat [18] = assay: concentration in kidney after dosing; details: 864 h; dosed: Perfluorooctane Sulfonate; 20 mg/kg; oral; Female; F344
Rat [19] = assay: concentration in kidney after dosing; details: 6 h; dosed: Perfluorooctane Sulfonate; 20 mg/kg; oral; Female; F344
Rat [20] = assay: concentration in kidney after dosing; details: 24 h; dosed: Perfluorooctane Sulfonate; 2 mg/kg; oral; Female; Harlan Sprague Dawley
Rat [21] = assay: concentration in kidney after dosing; details: 6 h; dosed: Perfluorooctane Sulfonate; 20 mg/kg; oral; Male; Harlan Sprague Dawley
Rat [22] = assay: concentration in brain after dosing; details: 7 min; dosed: 2-Methyltetrahydrofuran; 40 mg/kg; iv; Male; Harlan Sprague Dawley
Rat [23] = assay: concentration in brain after dosing; details: 0.75 h; dosed: 2-Methyltetrahydrofuran; 40 mg/kg; iv; Male; Harlan Sprague Dawley
Rat [24] = assay: concentration in plasma after dosing; details: 0.75 h; dosed: 2-Methyltetrahydrofuran; 40 mg/kg; iv; Male; Harlan Sprague Dawley
Rat [25] = assay: concentration in brain after dosing; details: 7 min; dosed: 2-Methyltetrahydrofuran; 40 mg/kg; iv; Male; Harlan Sprague Dawley; remark: listed apart in the source
Rat [26] = assay: concentration in brain after dosing; details: 7 min; dosed: 2-Methyltetrahydrofuran; 40 mg/kg; iv; Male; Harlan Sprague Dawley; remark: listed apart in the source
Rat [27] = assay: concentration in plasma after dosing; details: 0.75 h; dosed: 2-Methyltetrahydrofuran; 40 mg/kg; iv; Male; Harlan Sprague Dawley; remark: listed apart in the source
Rat [28] = assay: concentration in plasma after dosing; details: 0.5 h; dosed: 2-Methyltetrahydrofuran; 40 mg/kg; iv; Female; Harlan Sprague Dawley
Rat [29] = assay: concentration in plasma after dosing; details: 1.5 h; dosed: Perfluorohexanoic Acid; 40 mg/kg; iv; Male; F344
Rat [30] = assay: concentration in plasma after dosing; details: dosed: Perfluorohexanoic Acid, 40 mg/kg, iv, Male, F344
Rat [31] = assay: concentration in plasma after dosing; details: 1 h; dosed: Perfluorohexanoic Acid; 40 mg/kg; iv; Male; F344
Rat [32] = assay: concentration in plasma after dosing; details: 0.75 h; dosed: Perfluorohexanoic Acid; 40 mg/kg; iv; Male; F344
Rat [33] = assay: concentration in plasma after dosing; details: 0.75 h; dosed: Perfluorohexanoic Acid; 40 mg/kg; iv; Female; Harlan Sprague-Dawley
Rat [34] = assay: concentration in brain after dosing; details: 3 h; dosed: Perfluorohexanoic Acid; 80 mg/kg; oral; Male; Harlan Sprague Dawley
Rat [35] = assay: concentration in liver after dosing; details: 6 h; dosed: Perfluorohexanoic Acid; 80 mg/kg; oral; Male; Harlan Sprague Dawley

Cc1ccc(C)c(OCCCC(C)(C)C(=O)O)c1 [Gemfibrozil]
Details	concentration in plasma [ng/mL]
Rat [1]	40400
Rat [2]	238
Rat [3]	142
Rat [4]	14400
Rat [5]	4640

O=C(O)CCC(F)(F)C(F)(F)C(F)(F)C(F)(F)C(F)(F)C(F)(F)C(F)(F)F [Fluorotelomer acid 7+3]
Details	concentration in plasma [ng/mL]
Rat [6], 0.25 h	84.2
Rat [6], 6 h	820
Rat [8], 48 h	169
Rat [8], 192 h	26.3
Rat [9], 1 h	502
Rat [9], 6 h	706

Details	concentration in kidney [ng/g]	concentration in liver [ng/g]
Rat [7]	584	–
Rat [10]	5620	–
Rat [11]	–	693

ClC=C(Cl)Cl [trichloroethylene]
human
Details	concentration in blood [nM]
0 h	13000
0.17 h	4900
0.5 h	3280
1 h	2200
1.5 h	1680
2 h	1340
3 h	1070
4 h	865
6 h	583
8 h	392
10 h	259

O=S(=O)([O-])C(F)(F)C(F)(F)C(F)(F)C(F)(F)C(F)(F)C(F)(F)C(F)(F)C(F)(F)F [Perfluorooctane Sulfonate]
Details	concentration in brain [ng/g]	concentration in kidney [ng/g]	concentration in plasma [ng/mL]
Rat [12]	–	1070	–
Rat [13]	–	–	5650
Rat [14]	–	67900	–
Rat [16]	3990	–	–
Rat [17]	–	12700	–
Rat [18]	–	38400	–
Rat [19]	–	152000	–
Rat [20]	–	14600	–
Rat [21]	–	63800	–

Rat [15]
Details	concentration in plasma [ng/mL]
1 h	4870
528 h	2180

CC1CCCO1 (stereo unspecified) [2-Methyltetrahydrofuran]
Details	concentration in brain [ng/mL]	concentration in plasma [ng/mL]
Rat [22]	23700	–
Rat [23]	14400	–
Rat [24]	–	23700
Rat [25]	29000	–
Rat [26]	34000	–
Rat [27]	–	22000
Rat [28]	–	28500

O=C(O)C(F)(F)C(F)(F)C(F)(F)C(F)(F)C(F)(F)F [Perfluorohexanoic Acid]
Details	concentration in brain [ng/g]	concentration in liver [ng/g]	concentration in plasma [ng/mL]
Rat [29]	–	–	320
Rat [31]	–	–	20100
Rat [32]	–	–	15200
Rat [33]	–	–	1570
Rat [34]	1460	–	–
Rat [35]	–	9200	–

Rat [30]
Details	concentration in plasma [ng/mL]
3 h	34.9
5 min	18500
